According to publication PMC11904669 (ACS Omega, 2025):
*1 amine or outer side, *2 acyl side, *3 side chain or, on linkers, in order; H or OH if unused. Where a SMILES comes first, the peptide text is derived from it. Where no end group is shown, it is not given here. Side-chain parts run from the residue outwards. The star is where a group is joined. C20 diacid = O=C(O)CCCCCCCCCCCCCCCCCCC(=O)*; γGlu = O=C(O)[C@H](CCC(=O)[*:2])N[*:1]; PEG2 = NCCOCCOCCC(=O)O

Legend:
C57BL/6J mice = assay: General observation of mice during peptide treatment; assay type: in vivo, mouse; details: CCl4 mice, 250 μg/kg i.p. daily for 4 weeks
In short: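 Male C57BL/6J mice (6–8 wk, 20–24 g) received 20% CCl4 in corn oil s.c. (5 mL/kg) every 2 days for 8 weeks, with corn-oil-injected controls. Test compound was given i.p. at 250 μg/kg daily over the last 4 weeks. Appearance, behavior and food intake were observed, and body weight was monitored (n = 5−7).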

p-ERK = assay: Western blot of p-Erk/Erk in liver, CCl4-induced liver fibrosis model; assay type: in vivo, mouse; details: CCl4 mice, 250 μg/kg i.p. daily for 4 weeks
In short: (§1)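 Male C57BL/6J mice with CCl4 fibrosis (20% in corn oil s.c., every 2 days, 8 weeks) received test compound 250 μg/kg i.p. daily over the final 4 weeks. Liver tissue was snap-frozen and stored at −80 °C, then lysed in RIPA buffer and BCA-quantified. Samples went through SDS-PAGE and PVDF transfer, overnight primary antibody at 4 °C, and ECL. Phospho-protein densitometry was normalized to GAPDH; n = 5.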

COL1α1 = assay: Western blot of COL1α1; assay type: cell-based, human; details: TGF-β-treated LX2 cells, 10 μM, 24 h, Western blot (Figure 4)
[1] = tested on: CCl4-induced liver fibrosis model; assay: Serum AST, CCl4-induced liver fibrosis model; assay type: in vivo, mouse; details: CCl4 mice, 250 μg/kg i.p. daily for 4 weeks
In short: (§2)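 CCl4 (20% in corn oil, s.c., every 2 days, 8 weeks) fibrotic male C57BL/6J mice received test compound 250 μg/kg i.p. daily for the last 4 weeks. After the final dose, mice were fasted 9 h and euthanized 8 h later. Blood was drawn retro-orbitally under anesthesia and spun at 1000g for 15 min; serum was stored at −80 °C. ALT or AST was measured by commercial kit; n = 5.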

[2] = tested on: CCl4-induced liver fibrosis model; assay: GSH in liver tissue, CCl4-induced liver fibrosis model; assay type: in vivo, mouse; details: CCl4 mice, 250 μg/kg i.p. daily for 4 weeks, n = 5
[3] = tested on: CCl4-induced liver fibrosis model; assay: SOD in liver tissue, CCl4-induced liver fibrosis model; assay type: in vivo, mouse; details: CCl4 mice, 250 μg/kg i.p. daily for 4 weeks, n = 5
[4] = tested on: CCl4-induced liver fibrosis model; assay: Hydroxyproline in liver tissue, CCl4-induced liver fibrosis model; assay type: in vivo, mouse; details: CCl4 mice, 250 μg/kg i.p. daily for 4 weeks, n = 5
In short: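 Liver fibrosis was induced in male C57BL/6J mice (6–8 wk) by s.c. 20% CCl4 in corn oil (5 mL/kg) every 2 days for 8 weeks, with corn-oil controls. Test compound was given at 250 μg/kg i.p. daily for the final 4 weeks. Livers were snap-frozen in liquid nitrogen, kept at −80 °C, and assayed for hydroxyproline; n = 5.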

[5] = tested on: CCl4-induced liver fibrosis model; assay: Liver histology; assay type: in vivo, mouse; details: CCl4 mice, 250 μg/kg i.p. daily for 4 weeks
In short: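 CCl4 model: male C57BL/6J mice, s.c. 20% CCl4 in corn oil every 2 days for 8 weeks, test compound 250 μg/kg i.p. daily during the last 4 weeks. Livers were fixed in 10% formaldehyde, deparaffinized and rehydrated. Sections got H&E, Sirius red (10 fields at 20× per liver) and IHC for α-SMA and COL1α1. Positive area was quantified excluding large bile ducts and vessels; n = 5.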

α-SMA = assay: Western blot of α-SMA in TGF-β-induced LX2 cells; assay type: cell-based, human; details: TGF-β-treated LX2 cells, 10 μM, 24 h, Western blot (Figure 4)
In short: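 LX2 human hepatic stellate cells were grown in DMEM with 10% FBS and 1% penicillin-streptomycin at 37 °C, 5% CO2. Cells were induced with TGF-β (10 ng/mL) with or without 10 μM test compound for 24 h. Lysates in RIPA buffer were BCA-quantified, run on SDS-PAGE and transferred to PVDF. Primary antibody was applied overnight at 4 °C, then ECL detection. Densitometry was normalized to GAPDH; n = 3.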

Serum stability analysis = assay type: in vitro ADME
In short: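 Peptide (5 mM) was incubated in mouse serum at 37 °C for 0, 0.25, 1, 2, 4, 8, 16 and 24 h. Reactions were quenched with ice-cold acetonitrile, vortexed 10 s and left 1 min. Water containing 1% TFA was then added, the mix was centrifuged at 13,000g for 10 min, and the supernatant was collected for analysis.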

p-Smad3 = assay: Western blot of p-Smad3/Smad3 in liver, CCl4-induced liver fibrosis model; assay type: in vivo, mouse; details: CCl4 mice, 250 μg/kg i.p. daily for 4 weeks
In short: as §1

[6] = tested on: CCl4-induced liver fibrosis model; assay: Serum ALT, CCl4-induced liver fibrosis model; assay type: in vivo, mouse; details: CCl4 mice, 250 μg/kg i.p. daily for 4 weeks
In short: as §2

FN and COL1α1 = assay: Western blot of FN and COL1α1 in TGF-β-induced LX2 cells; assay type: cell-based, human; details: 10 μM
LX2 cells = assay: CCK-8 assay of cell growth; assay type: cell-based, human; details: high concentration 64.0 μM

## CC(C)C[C@H](NC(=O)[C@@H]1CCCN1C(=O)[C@H](Cc1ccccc1)NC(=O)CNC(=O)[C@@H]1CCCN1C(=O)[C@H](C)NC(=O)[C@H](CCCCNC(=O)CCOCCOCCNC(=O)CCOCCOCCNC(=O)CC[C@H](NC(=O)CCCCCCCCCCCCCCCCCCC(=O)O)C(=O)O)NC(=O)CNC(=O)[C@H](Cc1ccccc1)NC(=O)[C@@H](N)[C@@H](C)O)C(=O)NCC(=O)N[C@@H](CO)C(N)=O [S6-FA] (H-TFGK([PEG2-PEG2-γGlu-C20 diacid])APGFPLGS-NH2)
C57BL/6J mice
  appearance, behavior, food intake, body weight: no abnormalities
p-ERK
  phosphorylation of ERK in liver: effectively inhibited
COL1α1
  expression of COL1α1: conspicuously decreased
[1]
  AST serum level: remarkably reduced
[2]
  content of GSH in liver tissue versus CCl4 group: significantly higher
[3]
  content of SOD in liver tissue versus CCl4 group: significantly higher
[4]
  HYP content in liver tissue: significantly decreased
[5]; n = 5
  collagen deposition (Sirius red): more efficacious outcomes in reducing collagen deposition compared to T6-S
[5]; versus control group and T6-S group
  fibrosis markers α-SMA and COL1α1 (IHC): notably lower
α-SMA
  expression of α-SMA: conspicuously decreased
Serum stability analysis; mouse
  half-life at 5 mM: ~24 h
p-Smad3
  phosphorylation of Smad3 in liver: effectively inhibited
[6]
  ALT serum level: remarkably reduced

## CC(C)C[C@@H]1NC(=O)[C@@H]2CCCN2C(=O)[C@H](Cc2ccccc2)NC(=O)CNC(=O)[C@@H]2CCCN2C(=O)[C@H](C)NC(=O)CNC(=O)CNC(=O)[C@H](Cc2ccccc2)NC(=O)[C@H]([C@@H](C)O)NC(=O)[C@H](CO)NC(=O)CNC1=O [S19] (cyclo(APGFPLGSTFGG))
FN and COL1α1
  effect on expression of FN and COL1α1: diminished the inhibitory impacts

## TFGGAPGFPLGS [T6-S]
LX2 cells
  growth of LX2 cells (CCK-8): did not affect the growth
Serum stability analysis; mouse serum, 37 °C, 5 mM peptide, RP-HPLC-MS, 1 h
  peptide detectable by HPLC after incubation in serum: 50%

## TFGGAPGFPLGSPLSSVFPR [T6, reference compound]
LX2 cells
  growth of LX2 cells (CCK-8): did not affect the growth

## TFGKAPGFPLGS [S6]
C57BL/6J mice
  appearance, behavior, food intake, body weight: no abnormalities
